Data from paper PMC11526549 (Journal of Nanobiotechnology, 2024).
Read-outs that look alike come from different tables or passages of the source. Positions of bridges follow the written chain, without caps; N, C: chain ends. Residues, ends and D or L forms follow the SMILES beside them. *: point of attachment. Fmoc = O=C(OCC1c2ccccc2-c2ccccc21)*

Columns and labels:
[1] = Metabolic stability in liver tissue homogenate, HPLC; assay type: in vitro ADME; settings: mouse liver tissue homogenate 50 mg/mL, 8 h, mean of n=3
S. aureus CGMCC 1.90032 [2] = experiment: Time-kill kinetics; assay type: cell-based, Staphylococcus aureus
Method in brief: (§1)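 Counts on MHA at 0, 0.5, 1, 2, 4, 6, 8, 10 and 24 h, in triplicate. MDK99 and MDK99.99 are the minimum times to 99% and 99.99% kill.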

[3] = LPS binding assay with BC probe; set-up: species or system E. coli; settings: BC probe 10 µM, LPS 1 µM, Tris 50 mM pH 7.4; 0.125-64 µM peptide; n=3
[4] = CMC determination with ANS fluorescent probe; assay type: physicochemical; settings: in PBS
Method in brief: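 CMC is the crossing point of the 480 nm intensity plotted against log peptide concentration. A parallel run at 80 µM peptide adds LPS or LTA (final 1 µM) to test their effect on assembly.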

trypsin [5] = experiment: Trypsin resistance of LPS-induced nanofibers versus nanoparticles, HPLC; assay type: in vitro ADME; settings: n=3
Method in brief: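 Peptide (80 µM), LPS (1 µM) and trypsin (10 µM) combined in different orders. In one arm LPS pre-forms nanofibers before trypsin; in another peptide is pre-incubated with trypsin before LPS. A non-specific assembly condition serves as reference. Peptide retention measured by HPLC and expressed as a ratio to that reference; n=3.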

ζ-potential = assay type: physicochemical; settings: 80 µM in PBS pH 7.4, room temperature
[6] = Particle size of self-assembled AMPs; assay type: physicochemical; settings: 80 µM peptide, SEM/TEM
Method in brief: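 Test compound at 80 µM, alone or with LPS or LTA (final 1 µM), imaged by SEM and TEM to assess assembly morphology and particle size.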

E. coli ATCC 25922 = experiment: Serum stability test; assay type: in vitro ADME, Escherichia coli; settings: 37°C, 8 h, MIC vs E. coli ATCC 25922
[7] = Proteolytic stability in trypsin, HPLC; assay type: in vitro ADME; settings: trypsin (1 w/v%)
Method in brief: (§2)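 Test compound (2560 µM) incubated with 1 w/v% trypsin at 37 °C. Aliquots taken at 0.5, 1, 2, 4 and 6 h, diluted to 256 µM in 0.1% TFA/water and quantified by HPLC. Remaining peptide calculated as a time course; n=3.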

[8] = LTA binding assay with BC probe; set-up: species or system S. aureus; settings: BC probe 10 µM, LTA 1 µM, Tris 50 mM pH 7.4; 0.125-64 µM peptide; n=3
E. coli CGMCC 1.90026 [9] = experiment: Time-kill kinetics; assay type: cell-based, Escherichia coli; settings: 1×, 2× or 4× MIC
Method in brief: as §1

S. aureus CGMCC 1.90032 [10] = experiment: Mouse mastitis model; assay type: in vivo; settings: compared with NC group
Method in brief: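 Female ICR mice 10 d post-partum, separated from pups 2 h before infection. Under anaesthesia, nipple tip trimmed 0.5 mm. Mid-log S. aureus CGMCC 1.90032 (PBS-washed, 1×10^3 CFU/mL, 100 µL) inoculated via the fourth-pair nipple ducts. Test compound (100 or 200 µM) given intraductally 3 h post-infection. Groups: uninfected, untreated, ceftiofur sodium 200 µM. Mammary and spleen organ indices recorded.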

E. coli CGMCC 1.90026 [11] = experiment: Mouse mastitis model; assay type: in vivo
Method in brief: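 Female ICR mice 10 d post-partum, pups removed 2 h before infection. Under anaesthesia, 0.5 mm trimmed from the fourth nipple pair. Mid-log E. coli CGMCC 1.90026 (PBS-washed, 5×10^3 CFU/mL, 100 µL) given through the nipple duct. 3 h later, test compound (100 or 200 µM) given via the mammary duct. Groups: uninfected, untreated, ceftiofur sodium 200 µM. Mammary TNF-α, IL-1β, IL-6 and IL-2 measured.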

E. coli = experiment: Cytoplasmic membrane potential, DiSC3; assay type: cell-based, Escherichia coli; settings: DiSC3-5, 5-80 µM, no dose-dependent effect
Method in brief: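 Clinical isolate E. coli CGMCC 1.90026 exposed to test compound. Cytoplasmic membrane potential change followed with the potentiometric dye DiSC3-5.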

S. aureus = experiment: Membrane fluidity assay, Laurdan GP; assay type: cell-based, Staphylococcus aureus; settings: 5-80 µM, 1 h, n=3
E. coli CGMCC 1.90026 [12] = experiment: Mutation-proof concentration; assay type: cell-based, Escherichia coli
E. coli CGMCC 1.90026 [13] = experiment: Membrane integrity, PI uptake by flow cytometry; assay type: cell-based, Escherichia coli; settings: range over 5-80 µM and both E. coli strains (Fig. 7A, Figure S15A)
Method in brief: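 Clinical E. coli CGMCC 1.90026 treated with test compound at 5, 20, 40 or 80 µM. Propidium iodide-positive cells counted by flow cytometry as the membrane penetration rate.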

[14] = test system: E. coli liposomes (polar lipid extracts); experiment: Membrane fluidity assay, Laurdan GP; assay type: cell-based, Escherichia coli; settings: 5-80 µM, 1 h, concentration-dependent, n=3
S. aureus CGMCC 1.90032 [15] = experiment: Mutation-proof concentration; assay type: cell-based, Staphylococcus aureus
mouse erythrocytes = experiment: Hemolysis assay; assay type: cell-based; settings: 128 μM peptide, 8% mouse erythrocytes, 1 h, OD 540 nm; n=5
Method in brief: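 Test compound (1–128 µM final) mixed 1:1 by volume with 8% mouse erythrocytes, 37 °C, 1 h. Spun 1500 rpm, 5 min, and supernatant A540 read. PBS set 0% and 0.1% Triton X-100 set 100%. Hemolysis (%) = (A_peptide−A0)/(A100−A0)×100.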

trypsin [16] = experiment: Proteolytic stability in trypsin, HPLC; assay type: in vitro ADME; settings: 1 w/v% trypsin, after 4 h, HPLC
Method in brief: as §2

[17] = cited from earlier work
[18] = in comparison to self-assembled nanoparticles CPC-2; cited from earlier work
[19] = cited from earlier work; remark: listed apart in the source

## CC(C)C[C@H](NC(=O)[C@H](CCCCN)NC(=O)OCC1c2ccccc2-c2ccccc21)C(=O)N[C@H](C(=O)N[C@@H](Cc1ccccc1)C(=O)N[C@@H](Cc1ccccc1)C(=O)N[C@@H](CCCCN)C(=O)NCC(=O)N[C@@H](Cc1ccccc1)C(=O)N[C@@H](C)C(=O)N[C@@H](Cc1c[nH]c2ccccc12)C(=O)N[C@@H](CC(N)=O)C(=O)N[C@H](C(=O)N[C@H]1CSSC[C@@H](C(=O)N[C@@H](Cc2c[nH]cn2)C(=O)N[C@@H](CCCNC(=N)N)C(=O)N[C@@H](CCCNC(=N)N)C(=O)N[C@@H](C)C(=O)N[C@@H](CC(N)=O)C(N)=O)NC(=O)[C@H](C(C)C)NC(=O)[C@H](CCCNC(=N)N)NC(=O)[C@H](C(C)C)NC(=O)CNC(=O)[C@H](CC(N)=O)NC(=O)[C@H](CCCNC(=N)N)NC(=O)[C@H](Cc2ccc(O)cc2)NC(=O)[C@H](C(C)C)NC1=O)C(C)C)C(C)C [FKN] (Fmoc-KLVFFKGFAWNVCVYRNGVRVCHRRAN-NH2; disulfide 13-22)
[1]
  peptide retention rate in liver tissue: 33.93%
S. aureus CGMCC 1.90032 [2]; various concentrations
  time to complete kill: ≤ 1 h
[3]
  affinity to LPS of E. coli: even greater than that of N6
[4]; ANS 25.6 µM, 1 h, fluorescence at 480 nm vs log concentration
  critical micelle concentration (CMC): 7.94 µM
Trypsin [5]; 80 µM peptide pre-incubated with LPS 1 µM, then trypsin 10 µM 0.5 h
  protein retention rate of nanofibers: 90.1%
Trypsin [5]; 80 µM peptide without LPS pre-assembly, trypsin 10 µM 0.5 h
  protein retention rate of nanoparticles: 76.63%
ζ-potential
  zeta-potential: 24 mV
[6]
  particle sizes of nanoparticles: 69.78±11.56 nm
E. coli ATCC 25922
  MIC after incubation in 25% serum: stable MICs
[7]; peptide retention rate, 1 w/v% trypsin, 6 h, HPLC, mean of n=3
  remaining at 6 h, 2560 µM: 44.2%
[8]
  affinity to LTA of S. aureus: even greater than that of N6
E. coli CGMCC 1.90026 [9]
  time to complete eradication: ≤ 4 h

## CC(C)[C@@H]1NC(=O)CNC(=O)[C@H](CC(N)=O)NC(=O)[C@H](CCCNC(=N)N)NC(=O)[C@H](Cc2ccc(O)cc2)NC(=O)[C@H](C(C)C)NC(=O)[C@@H](NC(=O)[C@@H](NC(=O)[C@H](CC(N)=O)NC(=O)[C@H](Cc2c[nH]c3ccccc23)NC(=O)[C@H](C)NC(=O)[C@H](Cc2ccccc2)NC(=O)CN)C(C)C)CSSC[C@@H](C(=O)N[C@@H](Cc2c[nH]cn2)C(=O)N[C@@H](CCCNC(=N)N)C(=O)N[C@@H](CCCNC(=N)N)C(=O)N[C@@H](C)C(=O)N[C@@H](CC(N)=O)C(N)=O)NC(=O)[C@H](C(C)C)NC(=O)[C@H](CCCNC(=N)N)NC1=O [N6] (H-GFAWNVCVYRNGVRVCHRRAN-NH2; disulfide 7-16)
S. aureus CGMCC 1.90032 [10]
  indices of the mammary gland and spleen: significantly decreased
S. aureus CGMCC 1.90032 [2]; minimum time for 99% sterilization
  MDK99: 1.45 h
S. aureus CGMCC 1.90032 [2]; minimum time for 99.99% sterilization
  MDK99.99: 1.99 h
[4]; fluorescence in direct correlation with concentration
  self-assembly by ANS fluorescence: incapable of self-assembling
E. coli CGMCC 1.90026 [11]
  histopathology of mammary gland (HE): significant improvement in inflammatory symptoms
E. coli CGMCC 1.90026 [11]; 100 or 200 µM, ELISA, n=4
  levels of inflammatory factors (TNF-α, IL-1ß, IL-6 and IL-2) in mammary tissue: significantly reduced
E. coli
  plasma membrane depolarization: underwent depolarization
S. aureus
  Laurdan GP (membrane fluidity): also increased
E. coli CGMCC 1.90026 [12]
  SI (MPCs/MIC): 6.4
E. coli CGMCC 1.90026 [13]
  membrane penetration rates toward E. coli: 2.34 -80.7%
[14]
  Laurdan GP (membrane fluidity): significant increase in Laurdan GP
S. aureus CGMCC 1.90032 [15]
  SI (MPCs/MIC): 6.4
E. coli CGMCC 1.90026 [9]
  time to complete eradication: ≤ 4 h

## CC(C)[C@@H]1NC(=O)CNC(=O)[C@H](CC(N)=O)NC(=O)[C@H](CCCNC(=N)N)NC(=O)[C@H](Cc2ccc(O)cc2)NC(=O)[C@H](C(C)C)NC(=O)[C@@H](NC(=O)[C@@H](NC(=O)[C@H](CC(N)=O)NC(=O)[C@H](Cc2c[nH]c3ccccc23)NC(=O)[C@H](C)NC(=O)[C@H](Cc2ccccc2)NC(=O)CN)C(C)C)CSSC[C@@H](C(=O)N[C@@H](Cc2cnc[nH]2)C(=O)N[C@@H](CCCNC(=N)N)C(=O)N[C@@H](CCCNC(=N)N)C(=O)N[C@@H](C)C(=O)N[C@@H](CC(N)=O)C(N)=O)NC(=O)[C@H](C(C)C)NC(=O)[C@H](CCCNC(=N)N)NC1=O [N6] (H-GFAWNVCVYRNGVRVCHRRAN-NH2; disulfide 7-16)
[1]
  peptide retention rate in liver tissue: less than 9.76%
Mouse erythrocytes
  hemolysis rate: no hemolysis
E. coli ATCC 25922
  MIC after incubation in 25% serum: twofold
Trypsin [16]
  degradation in trypsin: completely degraded
[7]
  metabolised at 0.5 h, 2560 µM: > 50%

## BP-KFFVLK-RLKLILKSK [BET]
[17]; LPS induction
  time to complete transformation from nanoparticles to nanofibers: 72 h

## BP-KLVFF -RLYLRIGRR [HDMP]
[17]; LTA induction
  time to complete transformation from nanoparticles to nanofibers: 48 h

## Chitosan-GPLGVRGC-PEG2000- CGGG(KLAKLAK)2 [CPC-1]
[18]
  prolongation of the half-life at the site of infection: fourfold

## FLGALFRALSRLL [PTP-7]
[19]; before self-assembly
  stability in serum: 2 h
[19]; by self-assembly technology
  stability in serum: more than 5 h
